The values that follow come from ChEMBL document CHEMBL1142537, “Spirocyclic benzopyran-based derivatives as new anti-ischemic activators of mitochondrial ATP-sensitive potassium channel” (J Med Chem, 2008).

For assay [1], the system named is Aorta. The assay is described as follows: Vasorelaxation activity in Wistar rat thoracic aortic ring assessed as inhibition of KCl-induced contraction at 100 uM relative to KCl. In kind it is functional. In short, it runs like this: (§1)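 Endothelium-denuded rat aortic rings recorded isometrically, equilibrated 60 min. Denudation checked with ACh (10 µM) on KCl (20 mM) tone; rings relaxing ≥10% discarded. Rings contracted with 20 mM KCl, then given 3-fold cumulative concentrations from 10 nM to 100 µM.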

Assay [2] has as its system Rattus norvegicus. Briefly: Cardioprotective activity in Langendorff perfused Wistar rat assessed as rate pressure product at 40 mg/kg, ip recorded after 30 mins of ischemia followed by 120 mins of reperfusion in presence of 5-hydroxydecanoic acid. In kind it is functional, organism-based. Further details: dose 40 mg/kg. The essentials:
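In this series the mito-KATP blocker 5-hydroxydecanoic acid (10 mg/kg, in water) was given 20 min before the ip compound (40 mg/kg). The Langendorff protocol was then run: 30 min global ischemia, 120 min reperfusion. RPP at 120 min expressed as % of preischemic value.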

In assay [3] the test system is Rattus norvegicus. Briefly: Antiischemic activity in Langendorff perfused Wistar rat assessed as ratio of ischemic area to total area at 40 mg/kg, ip. It is filed as functional. The conditions noted are these: route intraperitoneal.
The subject of assay [4] is Rattus norvegicus. The assay is described as follows: Cardioprotective activity in Langendorff perfused Wistar rat assessed as rate pressure product at 40 mg/kg, ip recorded after 30 mins of global ischemia followed by 120 mins of reperfusion. In kind it is functional. The conditions noted are these: route intraperitoneal. In short, it runs like this:
(§2)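 Adult male Wistar rats (260-350 g) given the compound ip in DMSO (40 mg/kg; cromakalim 1 mg/kg), then after 2 h anaesthetised with pentobarbital (100 mg/kg ip) and heparinized (100 UI ip). Hearts on Langendorff apparatus with an LV balloon (end-diastolic 5-10 mmHg). 30 min equilibration, 30 min global no-flow ischemia, 120 min reperfusion. RPP at 120 min expressed as % of preischemic RPP.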

Assay [5] relates to Aorta. Briefly: Vasorelaxation activity in Wistar rat thoracic aortic ring assessed as inhibition of KCl-induced contraction. It is filed as functional, tissue-based. The essentials:
as §1

Assay [6] has as its system Rattus norvegicus. Briefly: Hypotensive activity in normotensive Wistar rat assessed as systolic blood pressure at 1 mg/kg, ip after 90 mins. It is filed as functional, organism-based. Further details: dose 1 mg/kg. The conditions noted are these: Artery. In short, it runs like this:
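Male 10-week-old normotensive Wistar rats (250 g), heparinized (100 UI ip) and anaesthetised with pentobarbital (60 mg/kg). Tail warmed 20 min under IR lamp, basal systolic pressure taken by tail-cuff. Cromakalim given ip at 1 mg/kg, groups of five. Systolic pressure recorded every 30 min for 90 min, as % of basal.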

In assay [7] the test system is Rattus norvegicus. The assay is described as follows: Cardioprotective activity in Langendorff perfused Wistar rat assessed as rate pressure product at 1 mg/kg, ip recorded after 30 mins of global ischemia followed by 120 mins of reperfusion. In kind it is functional. The note with it: route intraperitoneal. The essentials: as §2

The structures appear in SMILES notation. Active and inactive are the calls of the source. No cut-off for these calls is given here.

On to `CC(=O)Nc1ccc(CN2CCOC3(C2)CC(C)(C)Oc2ccccc23)cc1` (racemic), for which the Emax (in general, the maximal effect, on the per cent scale that the assay sets) at 100 µM in assay [1] turned out to be 76.6%.
The same measure, in the same setting: for `CC(=O)Nc1ccc(CN2CC3(CC(C)(C)Oc4ccc(Br)cc43)OCC2=O)cc1` (racemic) the value was 69.7%.
In the case of `CC1(C)CC2(CN(Cc3ccc(NS(C)(=O)=O)cc3)C(=O)CO2)c2cc(Br)ccc2O1` (racemic), the outcome in assay [2] was inactive. Further, in assay [1], the Emax at 100 µM came out at 86.8%.
As to `CC(=O)Nc1ccc(CN2CC3(CC(C)(C)Oc4ccccc43)OCC2=O)cc1` (racemic), the result in assay [2] was inactive. For the same molecule, in assay [1], the Emax at 100 µM was 56.5%.
Consider `CC(=O)Nc1ccc(CN2CCOC3(C2)CC(C)(C)Oc2ccc(Br)cc23)cc1` (racemic), for which, in assay [1], the Emax at 100 µM worked out at 99.8%.
For `CC1(C)CC2(CN(Cc3ccc(NS(C)(=O)=O)cc3)CCO2)c2cc(Br)ccc2O1` (racemic), the outcome in assay [2] was inactive. The Emax at 100 µM in assay [1] was 98.1%.
Consider `COc1ccccc1CN1CC2(CC(C)(C)Oc3ccccc32)OCC1=O` (racemic), for which the Ratio in assay [3] stood at 25%. Besides, the Activity in assay [4] came to 36%.
Turning to `CC1(C)CC2(CN(Cc3ccccc3)C(=O)CO2)c2cc(Br)ccc2O1` (racemic), the IC50 (commonly the point on the concentration scale where inhibition reaches its midpoint) in assay [5] is 14.5 µM. Moreover, in assay [3], the Ratio turned out to be 43%. In addition, the Activity in assay [4] came out at 37%. The Emax at 100 µM in assay [1] came out at 65.8%.
On to `COc1cccc(CN2CCOC3(C2)CC(C)(C)Oc2ccc(Br)cc23)c1` (racemic), for which, in assay [3], the Ratio worked out at 29%. The Activity in assay [4] turned out to be 42%.
The like results for `CC1(C)CC2(CN(Cc3ccccc3)CCO2)c2cc(Br)ccc2O1` (racemic) were, in that order, 31% and 42%.
For `CC1(C)CC2(CN(Cc3ccc(N)cc3)C(=O)CO2)c2cc(Br)ccc2O1` (racemic) the same measures were 22% and 52%.
For `Cc1ccc(CN2CC3(CC(C)(C)Oc4ccc(Br)cc43)OCC2=O)cc1` (racemic) the same measures were 22% and 38%.
On to `CC1(C)CC2(CN(Cc3ccc(C(F)(F)F)cc3)C(=O)CO2)c2cc(Br)ccc2O1` (racemic), for which the Ratio in assay [3] is given as 42%. In addition, the Activity in assay [4] was determined as 47%.
Take `COc1ccc(CN2CCOC3(C2)CC(C)(C)Oc2ccc(Br)cc23)cc1` (racemic): the IC50 in assay [5] was 34.7 µM. In assay [3], the Ratio is given as 10%. In addition, in assay [4], the Activity came to 60%. Also, the Emax at 100 µM in assay [1] stood at 61.6%.
The like results for `CC1(C)CC2(CN(Cc3ccc(Br)cc3)C(=O)CO2)c2ccccc2O1` (racemic) were, in that order, 4.9 µM, 23%, 80% and 89.2%.
The like results for `COc1ccc(CN2CC3(CC(C)(C)Oc4ccc(Br)cc43)OCC2=O)cc1` (racemic) were, in that order, 3.02 µM, 16%, 76% and 91.8%.
For the molecule `COc1ccccc1CN1CC2(CC(C)(C)Oc3ccc(Br)cc32)OCC1=O` (racemic), in assay [3], the Ratio is on record as 28%. The Activity in assay [4] was found to be 42%.
Turning to `CC1(C)CC2(CN(Cc3ccc(C(F)(F)F)cc3)CCO2)c2cc(Br)ccc2O1` (racemic), the IC50 in assay [5] is 17.8 µM. The Ratio in assay [3] was 5%. In addition, the Activity in assay [4] worked out at 84%. The Emax at 100 µM in assay [1] came out at 57.8%.
In the case of `CC1(C)CC2(CN(Cc3ccc(Br)cc3)CCO2)c2cc(Br)ccc2O1` (racemic), the Ratio in assay [3] was 16%. The Activity in assay [4] came out at 53%.
For `CC1(C)CC2(CN(Cc3ccc(Br)cc3)CCO2)c2ccccc2O1` (racemic) the same measures were 35% and 43%.
The like results for `COc1ccccc1CN1CCOC2(C1)CC(C)(C)Oc1ccccc12` (racemic) were, in that order, 34% and 65%.
`CC1(C)CC2(CN(Cc3ccc(NS(C)(=O)=O)cc3)CCO2)c2ccccc2O1` (racemic): the half-inhibitory concentration (IC50) in assay [5] was 15.5 µM. Also, in assay [3], the Ratio is on record as 35%. Besides, in assay [4], the Activity is 23%. Moreover, the maximum response (Emax) at 100 µM in assay [1] was 80.6%.
With `CC1(C)CC2(CN(Cc3ccc(N)cc3)C(=O)CO2)c2ccccc2O1` (racemic), the Ratio in assay [3] is given as 19%. Besides, the Activity in assay [4] is recorded as 53%. Besides, the Emax at 100 µM in assay [1] turned out to be 12.5%.
For the molecule `CC1(C)CC2(CN(Cc3ccc(NS(C)(=O)=O)cc3)C(=O)CO2)c2ccccc2O1` (racemic), in assay [5], the half-maximal inhibitory concentration (IC50) was 2.95 µM. For the same molecule, the Ratio in assay [3] was 23%. Further, the Activity in assay [4] turned out to be 70%. Also, the Emax at 100 µM in assay [1] came to 98%.
For the molecule `CC1(C)CC2(CN(Cc3ccccc3)CCO2)c2ccccc2O1` (racemic), the IC50 in assay [5] is 6.76 µM. The Ratio in assay [3] came to 18%. In assay [2], the outcome was inactive. The Activity in assay [4] is 77%. For the same molecule, the Emax at 100 µM in assay [1] was found to be 85.9%.
Turning to `COc1cccc(CN2CC3(CC(C)(C)Oc4ccccc43)OCC2=O)c1` (racemic), in assay [3], the Ratio turned out to be 41%. Further, the Activity in assay [4] amounted to 29%.
The like results for `Cc1ccc(CN2CCOC3(C2)CC(C)(C)Oc2ccc(Br)cc23)cc1` (racemic) were, in that order, 29% and 57%.
For `COc1ccc(CN2CC3(CC(C)(C)Oc4ccccc43)OCC2=O)cc1` (racemic) the same measures were 29% and 27%.
For `CC1(C)CC2(CN(Cc3ccc(N)cc3)CCO2)c2cc(Br)ccc2O1` (racemic) the same measures were 39% and 30%.
Turning to `CC1(C)CC2(CN(Cc3ccc(Br)cc3)C(=O)CO2)c2cc(Br)ccc2O1` (racemic), in assay [3], the Ratio stood at 47%. Further, the Activity in assay [4] was found to be 23%.
For the molecule `COc1cccc(CN2CCOC3(C2)CC(C)(C)Oc2ccccc23)c1` (racemic), in assay [3], the Ratio is given as 17%. In addition, the Activity in assay [4] is given as 38%.
Take `CC1(C)CC2(CN(Cc3ccc(C(F)(F)F)cc3)C(=O)CO2)c2ccccc2O1` (racemic): the IC50 in assay [5] was 7.08 µM. Besides, in assay [3], the Ratio is reported as 53%. For the same molecule, the Activity in assay [4] was found to be 2%. Also, in assay [1], the maximum response (Emax) at 100 µM is 101%.
`COc1ccccc1CN1CCOC2(C1)CC(C)(C)Oc1ccc(Br)cc12` (racemic): the Ratio in assay [3] is listed as 30%. In assay [4], the Activity stood at 59%.
The like results for `Cc1ccc(CN2CC3(CC(C)(C)Oc4ccccc43)OCC2=O)cc1` (racemic) were, in that order, 23% and 44%.
For the molecule `COc1cccc(CN2CC3(CC(C)(C)Oc4ccc(Br)cc43)OCC2=O)c1` (racemic), the Ratio in assay [3] is recorded as 29%. In addition, the Activity in assay [4] stood at 27%.
The like results for `Cc1ccc(CN2CCOC3(C2)CC(C)(C)Oc2ccccc23)cc1` (racemic) were, in that order, 47% and 35%.
For the molecule `CC1(C)CC2(CN(Cc3ccc(N)cc3)CCO2)c2ccccc2O1` (racemic), the IC50 in assay [5] was 28.2 µM. Moreover, in assay [3], the Ratio was found to be 25%. Further, the Activity in assay [4] is on record as 58%. Also, the Emax at 100 µM in assay [1] worked out at 52.3%.
The like results for `CC1(C)CC2(CN(Cc3ccccc3)C(=O)CO2)c2ccccc2O1` (racemic) were, in that order, 28.2 µM, 33%, 35% and 55.3%.
The like results for `CC1(C)CC2(CN(Cc3ccc(C(F)(F)F)cc3)CCO2)c2ccccc2O1` (racemic) were, in that order, 22.9 µM, 31%, 34% and 59.9%.
For the molecule `COc1ccc(CN2CCOC3(C2)CC(C)(C)Oc2ccccc23)cc1` (racemic), the Ratio in assay [3] came to 26%. Also, the Activity in assay [4] was 61%.
Take `CC1(C)Oc2ccc(C#N)cc2C(N2CCCC2=O)C1O` (stereo not drawn) [CROMAKALIM]: in assay [6], the outcome was Active. For the same molecule, in assay [7], the Activity was determined as 94%. The outcome in assay [2] was inactive.
Turning to `CC1=Nc2ccc(Cl)cc2S(=O)(=O)N1` [DIAZOXIDE], the Ratio in assay [3] amounted to 28%. Also, the result in assay [2] was inactive.
